Laboratory results taken from ChEMBL document CHEMBL3045796, “Neonicotinoid insecticides: molecular features conferring selectivity for insect versus mammalian nicotinic receptors” (J Agric Food Chem, 2000).

Columns and labels:
[1] = Retention time under basic conditions using 20 mM Na2HPO4 (pH9.9)/MeOH (1:1) mobile phase by HPLC method; format: physicochemical; conditions: buffer, pH 9.9
In short: (§1)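 Reversed-phase HPLC at a flow rate of 0.7 mL/min, with a void volume of 2.46 min. Each retention time is the mean of three runs under that mobile-phase condition.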

[2] = Retention time under acidic conditions using H20/MeOH mobile phase containing 0.1% TFA (1:1) by HPLC method; format: physicochemical; in short: as §1
[3] = Retention time under neutral conditions using H20/MeOH (1:1) mobile phase by HPLC method; format: physicochemical; in short: as §1
[4] = molecular target: Neuronal acetylcholine receptor subunit alpha-4 (Mus musculus, UniProt O70174); test: Inhibition of [3H]nicotine binding to alpha4 nicotinic acetylcholine receptor in Mus musculus (mouse) M10 cells co-expressing beta2 nicotinic acetylcholine receptor subunits; format: cell-based
Neuronal acetylcholine receptor subunit alpha-4, sequence (O70174 whole entry): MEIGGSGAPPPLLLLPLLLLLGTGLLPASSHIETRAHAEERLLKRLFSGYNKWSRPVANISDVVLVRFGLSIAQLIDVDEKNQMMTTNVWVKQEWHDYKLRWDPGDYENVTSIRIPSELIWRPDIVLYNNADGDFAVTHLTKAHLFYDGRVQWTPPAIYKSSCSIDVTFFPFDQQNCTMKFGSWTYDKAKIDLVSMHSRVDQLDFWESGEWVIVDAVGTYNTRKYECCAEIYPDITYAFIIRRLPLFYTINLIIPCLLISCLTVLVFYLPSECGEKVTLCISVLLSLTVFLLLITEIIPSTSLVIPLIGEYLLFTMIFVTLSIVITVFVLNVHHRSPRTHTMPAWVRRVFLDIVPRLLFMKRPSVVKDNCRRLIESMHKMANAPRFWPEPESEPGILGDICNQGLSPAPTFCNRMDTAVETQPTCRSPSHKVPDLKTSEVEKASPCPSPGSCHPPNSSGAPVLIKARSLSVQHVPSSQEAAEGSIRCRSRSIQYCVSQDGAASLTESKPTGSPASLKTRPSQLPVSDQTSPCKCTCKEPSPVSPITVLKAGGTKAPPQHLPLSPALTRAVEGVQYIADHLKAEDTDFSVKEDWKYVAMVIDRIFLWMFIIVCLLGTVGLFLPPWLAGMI

Musca domestica = test: Toxicity against Musca domestica (house fly) dosed with compound through intra-thoracic injection pre-treated with 100 ug/g metabolic detoxification inhibitor O-propyl O-(2-propynyl)phenylphosphonate; format: functional
[5] = Toxicity in ip dosed Mus musculus (mouse); format: organism-based; conditions: in vivo
[6] = molecular target: T1, Acetylcholine receptor subunit beta-like 2 (Drosophila melanogaster, UniProt P25162); test: Inhibition of [3H]IMI binding to Drosophila melanogaster neuronal acetylcholine receptor
T1 sequence (P25162 whole entry): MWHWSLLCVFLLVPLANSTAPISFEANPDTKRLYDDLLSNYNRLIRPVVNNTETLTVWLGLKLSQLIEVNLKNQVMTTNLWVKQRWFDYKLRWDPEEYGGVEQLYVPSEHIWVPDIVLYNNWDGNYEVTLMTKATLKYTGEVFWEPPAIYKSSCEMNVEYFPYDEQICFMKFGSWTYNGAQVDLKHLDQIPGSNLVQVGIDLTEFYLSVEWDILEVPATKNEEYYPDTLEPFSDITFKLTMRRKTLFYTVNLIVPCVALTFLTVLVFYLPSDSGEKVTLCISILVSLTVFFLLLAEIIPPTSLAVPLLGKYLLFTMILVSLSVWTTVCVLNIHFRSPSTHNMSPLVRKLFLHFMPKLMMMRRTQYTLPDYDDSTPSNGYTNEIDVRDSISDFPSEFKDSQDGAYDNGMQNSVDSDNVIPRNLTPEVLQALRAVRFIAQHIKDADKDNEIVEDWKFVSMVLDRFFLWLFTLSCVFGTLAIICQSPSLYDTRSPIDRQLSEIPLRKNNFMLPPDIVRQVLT

[7] = molecular target: Neuronal acetylcholine receptor subunit alpha-7 (Homo sapiens, UniProt P36544); test: Inhibition of [125I]alpha-BGT binding to alpha7 nicotinic acetylcholine receptor in Homo sapiens (human) SH-SY5Y cells
Neuronal acetylcholine receptor subunit alpha-7, sequence (P36544 whole entry): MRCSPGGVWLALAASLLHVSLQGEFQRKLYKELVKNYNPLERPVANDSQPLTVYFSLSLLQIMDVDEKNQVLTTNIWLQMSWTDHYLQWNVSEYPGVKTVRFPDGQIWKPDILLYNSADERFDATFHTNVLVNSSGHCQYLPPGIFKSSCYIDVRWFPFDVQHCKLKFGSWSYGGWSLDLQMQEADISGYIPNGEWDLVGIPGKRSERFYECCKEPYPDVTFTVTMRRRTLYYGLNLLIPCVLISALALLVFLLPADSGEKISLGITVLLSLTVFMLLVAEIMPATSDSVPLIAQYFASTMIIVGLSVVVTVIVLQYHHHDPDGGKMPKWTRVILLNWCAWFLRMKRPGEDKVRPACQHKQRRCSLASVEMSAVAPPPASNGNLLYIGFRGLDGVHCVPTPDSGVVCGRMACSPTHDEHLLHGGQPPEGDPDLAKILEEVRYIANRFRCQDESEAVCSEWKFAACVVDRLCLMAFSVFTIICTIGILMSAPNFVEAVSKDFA

[8] = molecular target: Acetylcholine receptor subunit alpha (Homo sapiens, UniProt P02708+P07510+P11230+Q07001); test: Inhibition of [125I]alpha-BGT binding to alpha1 nicotinic acetylcholine receptor in Homo sapiens (human) TE671 cells co-expressing gammaalpha1deltabeta1 nicotinic acetylcholine receptor subunits
Acetylcholine receptor subunit alpha, sequence (P02708 whole entry, one chain of several): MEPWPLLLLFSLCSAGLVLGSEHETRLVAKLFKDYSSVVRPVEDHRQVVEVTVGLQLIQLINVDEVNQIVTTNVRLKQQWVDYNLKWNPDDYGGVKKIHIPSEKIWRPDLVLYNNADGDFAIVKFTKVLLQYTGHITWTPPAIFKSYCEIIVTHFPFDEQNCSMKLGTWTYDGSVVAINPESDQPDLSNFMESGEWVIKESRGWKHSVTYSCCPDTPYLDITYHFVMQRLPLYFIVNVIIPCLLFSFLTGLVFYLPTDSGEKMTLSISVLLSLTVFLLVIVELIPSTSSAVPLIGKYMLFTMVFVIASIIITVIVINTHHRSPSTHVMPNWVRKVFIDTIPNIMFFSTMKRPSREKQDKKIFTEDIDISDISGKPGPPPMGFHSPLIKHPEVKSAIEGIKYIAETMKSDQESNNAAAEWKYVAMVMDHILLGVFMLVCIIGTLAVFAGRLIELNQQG

[9] = molecular target: Neuronal acetylcholine receptor subunit alpha-3 (Homo sapiens, UniProt P32297); test: Inhibition of [3H]nicotine binding to alpha3 nicotinic acetylcholine receptor in Homo sapiens (human) SH-SY5Y cells co-expressing beta2beta4alpha5 Nicotinic acetylcholine receptor subunits; format: cell-based
Neuronal acetylcholine receptor subunit alpha-3, sequence (P32297 whole entry): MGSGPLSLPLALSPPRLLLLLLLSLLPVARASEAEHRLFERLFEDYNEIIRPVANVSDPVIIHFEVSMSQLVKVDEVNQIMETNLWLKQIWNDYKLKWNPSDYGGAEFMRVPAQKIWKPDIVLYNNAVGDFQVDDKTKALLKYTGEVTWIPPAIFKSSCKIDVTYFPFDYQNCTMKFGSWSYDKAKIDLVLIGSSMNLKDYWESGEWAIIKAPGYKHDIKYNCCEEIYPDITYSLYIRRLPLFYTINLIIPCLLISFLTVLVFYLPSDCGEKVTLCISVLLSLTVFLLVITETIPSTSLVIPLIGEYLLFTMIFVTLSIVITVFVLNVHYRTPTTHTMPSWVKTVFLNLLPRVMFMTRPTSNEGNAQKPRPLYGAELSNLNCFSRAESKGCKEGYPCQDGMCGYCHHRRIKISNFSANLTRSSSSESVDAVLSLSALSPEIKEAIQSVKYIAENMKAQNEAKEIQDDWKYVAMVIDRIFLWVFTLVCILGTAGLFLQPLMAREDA

[10] = molecular target: Acetylcholine receptor subunit alpha (Homo sapiens) (UniProt P02708); test: Inhibition of […] binding to alpha1 nicotinic acetylcholine receptor in Homo sapiens (human) TE671 cells co-expressing gammaalpha1deltabeta1 nicotinic acetylcholine receptor at >300 uM; format: cell-based; conditions: TE-671
Acetylcholine receptor subunit alpha (Homo sapiens), sequence (P02708 whole entry): as the sequence (P02708 whole entry, one chain of several) above

Row | SMILES | Retention_time [1] [min] | Retention_time [2] [min] | Retention_time [3] [min] | IC50 [4] [nM] | LD50 (Musca domestica) [mg/kg] | LD50 [5] [mg/kg] | IC50 [6] [nM] | IC50 [7] [nM] | IC50 [8] [nM] | IC50 [9] [nM] | inhibition [10] [%]
1 | N#C/N=C1\SCCN1Cc1ccc(Cl)nc1 [THIACLOPRID] | 6.05 | 6.07 | 6.06 | 860 | 0.03 | 25 | 2.7 | 100000 | 120000 | – | –
2 | Clc1ccc(C2CC3CCC2N3)cn1 (racemic) [EPIBATIDINE] | – | – | – | 0.037 | > 25 | 0.06 | 430 | 31 | 160 | – | –
3 | CN1CCC[C@H]1c1cccnc1 [NICOTINE] | 11.23 | 3.16 | 3.18 | – | > 50 | 6 | 4000 | – | 21000 | – | –
4 | N=c1sccn1Cc1ccc(Cl)nc1 | 4.21 | 2.98 | 3.02 | 1.4 | > 5 | 0.7 | 185 | 4000 | 8000 | – | –
5 | O=[N+]([O-])/C=C1/NCCCN1Cc1ccc(Cl)nc1 | – | – | – | 80 | 0.08 | 10 | 0.37 | 1000 | 81000 | 180 | –
6 | O=[N+]([O-])NC1=NCCN1Cc1ccc(Cl)nc1 [IMIDACLOPRID] | 4.82 | 4.87 | 4.84 | 2600 | – | 40 | 4.6 | 270000 | > 300000 | 14000 | –
7 | N=C1SCCN1Cc1ccc(Cl)nc1 [DESCYANOTHIACLOPRID] | 4.23 | 2.84 | 3 | 4.4 | > 5 | 0.7 | 200 | 6000 | 6000 | – | –
8 | O=[N+]([O-])/N=C1\NCCN1Cc1ccc(Cl)nc1 [IMIDACLOPRID] | – | – | – | – | 0.02 | – | – | – | – | – | 39
9 | N=C1NCCN1Cc1ccc(Cl)nc1 [DESNITROIMIDACLOPRID] | 4.24 | 2.8 | 2.9 | 8.2 | > 5 | 6 | 1530 | 9900 | 11000 | 14 | –
